# Most compounds without a hit are left out; they make up all but 3.5% or so of the library.
# MrgX1 ag: human MrgX1 receptor agonism, primary screen; Q96LB2; MrgX1-HEK293 cells, Fluo-4 calcium fluorescence, agonist mode; stronger effect = higher value; B-score at 10 µM; actives 0.44% (n = 310,000); AID 588627;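 active = calcium response B-score plate-corrected fluorescence ratio at least 3 library SD, with starting fluorescence B-score inside 5 SD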
# Target sequence (Q96LB2 whole entry, looked up): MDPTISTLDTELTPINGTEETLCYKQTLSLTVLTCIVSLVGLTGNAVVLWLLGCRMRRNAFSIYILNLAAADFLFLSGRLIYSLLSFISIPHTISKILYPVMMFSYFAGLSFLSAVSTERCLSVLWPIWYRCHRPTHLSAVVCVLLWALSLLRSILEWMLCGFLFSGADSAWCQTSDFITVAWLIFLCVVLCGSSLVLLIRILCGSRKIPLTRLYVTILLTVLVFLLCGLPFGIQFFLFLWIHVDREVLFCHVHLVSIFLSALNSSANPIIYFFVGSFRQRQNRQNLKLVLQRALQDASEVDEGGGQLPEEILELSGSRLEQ
#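 System – MrgX1-expressing HEK293 cells · Incubation – cells plated overnight, dye loaded 0.5 h 37 °C, 0.5 h room temperature · Technique – kinetic Fluo-4 NW fluorescence of intracellular calcium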
# RGS4 block: inhibitors of human RGS4 | actives 0.45% (n = 310,000) | AID 463165 | P49798 | HEK293 M3R/RGS4 inducible, Fluo-4 calcium flux; stronger effect = higher value; triggered by carbachol at its EC20 | B-score at 10 µM;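 active = B-score, a plate-corrected calcium signal, over three deviations above library mean, with baseline fluorescence within five deviations of library mean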;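 note: RGS4 expression induced by doxycycline in cells with stable M3 receptor; B-score is computed from the integrated fluorescence ratio over baseline after carbachol; higher B-score means a larger calcium signal and so more RGS4 inhibition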
# Target sequence (P49798 whole entry, looked up): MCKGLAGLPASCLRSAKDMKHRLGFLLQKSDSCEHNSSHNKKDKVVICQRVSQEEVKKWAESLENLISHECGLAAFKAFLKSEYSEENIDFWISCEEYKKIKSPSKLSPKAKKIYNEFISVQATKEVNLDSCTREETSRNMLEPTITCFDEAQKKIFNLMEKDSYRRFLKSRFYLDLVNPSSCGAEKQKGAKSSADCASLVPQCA
# RGS4 pot: RGS4 potentiation or activation | HEK293 M3R/inducible RGS4, carbachol calcium flux Fluo4; stronger effect = lower value | B-score at 10 µM | actives 0.92% (n = 310,000) | AID 463111;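 active = B-score of the integrated calcium signal more than 4 SD below the library mean, with starting fluorescence not abnormally high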;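 note: negative B-score means reduced calcium response which marks RGS4 activation or potentiation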
#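 Also added: carbachol at ECmax as muscarinic agonist stimulus; Assay system: HEK293 cells with stable M3R and inducible RGS4; Timing: overnight RGS4 induction, 30 min dye load 37 °C, 20 min compound RT; Measured by: Fluo4-AM (2 µM) calcium-flux fluorescence, kinetic read.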
# MrgX1 antag: blocks BAM8-22 activation of human MrgX1 receptor; actives 1.3% (n = 310,000); Q96LB2; MRGX1-HEK293 calcium flux, Fluo-4, BAM8-22 antagonism; stronger effect = lower value; B-score at 10 µM;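 active = calcium-response B-score plate-corrected more than 3 library SD below zero, starting fluorescence within 5 deviations, no agonist response on first addition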;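 note: peak minus trough fluorescence over baseline after final BAM8-22 challenge near maximal dose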
# MrgX1 allo act: human MrgX1 positive allosteric modulation, primary screen | Q96LB2 | MrgX1-HEK293, Fluo-4 calcium flux, FDSS; stronger effect = higher value | B-score at 10 µM | actives 0.63% (n = 310,000);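 active = plate-corrected calcium response at least 3 library SD above typical, normal starting fluorescence, not activating the receptor alone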;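 note: compound read alongside a low EC10 to EC30 dose of BAM8-22 agonist; peak minus trough fluorescence over baseline measured at the second addition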
# MrgX1 ant reconf: human MrgX1 receptor antagonism, re-confirmation screen; shares compounds with MrgX1 antag; MrgX1-HEK293, BAM8-22 calcium flux, Fluo-4; stronger effect = lower value; remaining BAM8-22 calcium response % of control (stronger effect = lower value), % at 10 µM; actives 19% (n = 2,300); AID 602420;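 active = remaining agonist calcium response no higher than 100% minus 3 SD of agonist-only control wells, with starting fluorescence near control levels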;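 note: agonist BAM8-22 given at a near maximal EC90 to ECmax level; peak minus minimum fluorescence divided by baseline after agonist addition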
# HEK293 Ca flux: activity in parental HEK293 cells lacking MrgX1. shares compounds with MrgX1 antag. Fluo-4 calcium fluorescence, FDSS. fluorescence ratio F(max-min)/F0 at 10 µM. actives 2% (n = 4,000). AID 624111;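 active = duplicate-averaged calcium fluorescence ratio at least three times the standard deviation of buffer wells, a nonspecific response in parental cells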
# HEK293 Ca counter: activity in parental HEK293 cells without MrgX1; shares compounds with MrgX1 antag; parental HEK293 calcium flux, Fluo-4 fluorescence ratio; stronger effect = higher value; fluorescence ratio F(max-min)/F0 at 10 µM; actives 0.4% (n = 4,000); AID 624114;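 active = calcium fluorescence ratio, averaged over duplicates, at least 3 SD of the buffer-well ratio, meaning a nonspecific response in receptor-free cells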;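 note: untransfected parental HEK293 lacking MrgX1 used as counterscreen for MrgX1 allosteric activators; fluorescence change taken during the second addition on a kinetic imager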
# HEK293 Ca cntr2: MrgX1 activator counter-screen hit in parental HEK293 cells. shares compounds with MrgX1 antag. Fluo-4 calcium fluorescence (FDSS); stronger effect = higher value. fluorescence ratio F(max-min)/F0 at 10 µM. actives 8.7% (n = 4,000);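 active = calcium fluorescence ratio at least three times the spread of buffer wells, meaning a non-specific response in parental cells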
# Hits are given with their value; – = inactive; · = no result given.
SMILES,MrgX1 ag,RGS4 block,RGS4 pot,MrgX1 antag,MrgX1 allo act,MrgX1 ant reconf,HEK293 Ca flux,HEK293 Ca counter,HEK293 Ca cntr2
O=C(c1cccc(-n2cccc2)c1)N1CCN(S(=O)(=O)c2c(F)cccc2F)CC1,–,–,–,-6.1,–,–,–,–,–
CC1=NOC(=O)/C1=C\c1ccc(-c2ccc(Br)cc2)o1,·,–,–,·,·,·,·,·,·
CCCOC(=O)c1ccc(NC(=O)C(CC)CC)cc1,–,–,–,-6.43,–,–,–,–,–
CCC(=O)c1ccc(OCC(=O)OCC(=O)NCC2CCCCC2)cc1,–,–,–,–,–,·,·,·,·
CCN1c2ccccc2-c2nc3ccccc3n2C1c1cccs1 (stereo unspecified),–,–,–,-6.1,–,–,–,–,–
CCC(Sc1nc2c(cnn2-c2ccccc2)c(=O)[nH]1)C(=O)OC (stereo unspecified),–,–,–,-5.2,–,82%,–,–,–
Cc1sc2nc(SCC(=O)N3CCOCC3)[nH]c(=O)c2c1-c1ccccc1,–,–,–,-5.1,–,–,–,–,–
CCN(C(=O)Cc1c(C(=O)O)n(C)c2ccccc12)c1cc(OC)ccc1OC,–,–,–,–,–,·,·,·,·
COc1ccc(Cc2nc3ccc(C(=O)NCC(C)(C)OC)cc3o2)cc1,–,–,–,-6.31,–,–,–,–,–
Cc1ccc2[nH]c3c(NCc4ccccc4)ncnc3c2c1,–,–,–,-7.4,–,–,–,–,–
Cc1cc(C)n(CC(=O)N/N=C/c2ccc([N+](=O)[O-])s2)n1,–,–,–,–,–,·,·,·,·
C=C1c2cc(C)ccc2NC(=O)N1c1ccc(C)cc1,–,–,–,–,–,·,·,·,·
CCC(C)Nc1nc2c(C)cccn2c(=O)c1C=Nc1ccc(OC)cc1 (stereo unspecified),–,–,–,–,–,·,·,·,·
O=C1C(=O)N(Cc2cccnc2)C(c2ccccn2)/C1=C(/O)c1ccc(F)cc1 (stereo unspecified),–,–,–,-5.1,–,–,–,–,–
C=CCn1c(SCC(=O)Nc2cccnc2Cl)nnc1-c1ccccc1F,–,–,–,–,–,·,·,·,·
CCCCNC(=S)Nc1cccc(S(=O)(=O)NC2=NCCC2)c1,–,–,–,–,–,·,·,·,·
COC(=O)c1cc2sccc2n1Cc1nc(-c2cccc(Cl)c2)oc1C,–,–,–,–,–,·,·,·,·
COc1ccc(CC(C)N2CCN(Cc3ccccc3)CC2)c(OC)c1 (stereo unspecified),–,–,–,-4.5,–,–,–,–,–
O=C(Cc1ccc(Br)cc1)NCCCn1ccnc1,–,–,–,–,–,·,·,·,·
COc1ccc2cnn(-c3ccc(OC(F)(F)F)cc3)c(=O)c2c1OC,–,–,–,–,–,·,·,·,·
COc1ccc(/C=N/Nc2nc(-c3cccc(S(=O)(=O)N4CCCC4)c3)cs2)cc1OC,–,–,–,–,–,·,·,·,·
O=C(CN(c1ccccn1)S(=O)(=O)c1ccc(F)cc1)Nc1ccc(F)cc1F,–,–,–,-5.65,–,–,–,–,–
Cc1[nH]n(-c2ccccc2)c(=O)c1C=Nc1cnc2ccccc2c1,–,–,–,–,–,·,·,·,·
O=C1c2ccccc2-c2onc3ccc(Oc4ccccc4)c1c23,–,–,–,-7.4,–,74%,–,–,–
Nn1c(SCC(=O)N2CCOCC2)nnc1-c1ccccc1Cl,–,–,–,-6.2,–,74%,–,–,–
SMILES,MrgX1 ag,RGS4 block,RGS4 pot,MrgX1 antag,MrgX1 allo act,MrgX1 ant reconf,HEK293 Ca flux,HEK293 Ca counter,HEK293 Ca cntr2
CC(C)(C)c1ccc(OCCCN2CCCC2)cc1,–,–,–,–,–,·,·,·,·
O=C(O)CCS(=O)(=O)c1nc(-c2cccs2)cc(C(F)(F)F)n1,–,–,–,–,–,·,·,·,·
Clc1ccc(OCc2nc3ccccc3[nH]2)cc1,–,–,–,–,–,·,·,·,·
CC(Oc1ccc(Br)cc1)C(=O)Nc1ccc(S(=O)(=O)N(C)C2CCN(C)CC2)cc1 (stereo unspecified),–,–,–,-16,–,–,–,–,48
CC(C)Sc1nc(C(F)(F)F)cc(=O)n1-c1ccccc1,–,–,–,-8.2,–,–,–,–,–
CCCC1=NN2C(=N)/C(=C\c3cc(C)n(Cc4ccccc4)c3C)C(=O)N=C2S1,–,–,–,–,–,·,·,·,·
CN(CCN1CCOCC1)C(=O)CC1C(=O)NCCN1Cc1ccccc1F (stereo unspecified),–,–,–,-8.6,–,–,–,–,–
Cn1cc(S(=O)(=O)CC(=O)Nc2ccc(Br)cc2)c2ccccc21,–,–,–,-6.1,–,–,–,–,–
Clc1ccc(-c2csc(N/N=C/c3cccnc3)n2)c(Cl)c1,–,–,–,–,–,·,·,·,·
Cc1ccc(-c2nc(NC(=O)CSc3nnnn3-c3ccccc3)ns2)cc1,–,–,–,-6.66,–,–,–,–,–
O=C(COc1ccc(Cl)cc1)NNC(=S)NCc1ccccc1,–,–,–,–,–,·,·,·,·
O=C(Cn1cc2c(n1)CCCC2)N1CCOCC1,–,–,–,-5.4,–,–,–,–,–
CCOC(=O)N1CCN(C(=O)CCN2C(=O)COc3ccc(C)cc32)CC1,–,–,–,-6,–,–,–,–,–
Cc1nc(C(C)NC(=O)c2cc(COc3ccc(C)c(C)c3)on2)c(C)s1 (stereo unspecified),–,–,–,–,–,·,·,·,·
CCc1nnc(NC(=O)c2nc(S(=O)(=O)Cc3ccc(C)cc3)ncc2Cl)s1,–,–,–,-7.2,–,73%,–,–,–
Cc1ccccc1OCC(=O)Nc1ccc(C)c(S(=O)(=O)N2CCCCCC2)c1,–,–,–,–,–,·,·,·,·
COc1cccc(NC(=O)C(OC(=O)c2cnc(C)cn2)c2ccccc2)c1 (stereo unspecified),–,–,–,-6.22,–,–,–,–,–
O=C(CC1CC2CCC1C2)NCCc1ccc(Cl)cc1 (stereo unspecified),–,–,–,–,–,·,·,·,·
CN(c1ccccc1)S(=O)(=O)c1ccc(NC(=O)c2nc(S(C)(=O)=O)ncc2Cl)cc1,–,–,–,-5.75,–,–,–,–,–
COc1ccc(C(=O)Nc2nc(-c3cccs3)cs2)cc1,–,–,–,-7.6,–,–,–,–,–
